Screening data as filed in PubChem.
KDM4C inh – inhibitors of GASC-1 (KDM4C) histone demethylase, primary screen, biochemical, single concentration HTS; inhibition, % at 12.5 µM; GST-KDM4C 2-372, H3K9me3 peptide, LANCE TR-FRET; hit rate 0.15% among 96,000;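 active = mean replicate inhibition above about 25%, with at least 55% of replicates also reaching it, limit read from the data, passing the limit was not always enough; inconclusive = only one of those two conditions met; inactive = neither condition met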
Target sequence (Q9H3R0 2-372 limits assumed): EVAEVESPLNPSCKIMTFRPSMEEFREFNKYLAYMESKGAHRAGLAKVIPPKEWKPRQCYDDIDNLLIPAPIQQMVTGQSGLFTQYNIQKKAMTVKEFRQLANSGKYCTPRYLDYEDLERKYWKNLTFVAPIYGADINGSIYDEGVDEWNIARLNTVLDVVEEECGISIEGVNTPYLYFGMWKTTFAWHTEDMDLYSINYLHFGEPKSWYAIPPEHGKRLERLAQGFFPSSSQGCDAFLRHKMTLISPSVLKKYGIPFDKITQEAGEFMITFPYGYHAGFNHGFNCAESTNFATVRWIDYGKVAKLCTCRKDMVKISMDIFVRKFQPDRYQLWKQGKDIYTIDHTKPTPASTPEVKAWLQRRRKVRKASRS
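Material: GST-tagged GASC-1 (JMJD2C) catalytic fragment, aa 2-372 / Quantity: enzyme final amount 10 nM / Medium: HEPES buffer, pH 7.5, plus ascorbate / Doses: one test concentration per compound / Incubation: 30 min reaction, 60 min detection, RT / Measured by: LANCE TR-FRET / Read-out: inhibition from TR-FRET ratio decrease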
IDH1 R132H inh – inhibitors of IDH1 R132H reductase, primary screen, biochemical, plate reader, single point; Isocitrate dehydrogenase [NADP] cytoplasmic (Homo sapiens), O75874; diaphorase/resazurin fluorescence, 60 min; inhibition, % at 10 µM; hit rate 0.18% among 70,000; AID 624101, 2012; in the data active = inhibition above about 34%; inconclusive = no clear call, values can overlap the other calls; inactive = below about 11%;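 also: 0% = DMSO and 100% = no enzyme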
T cruzi growth-1 – T. cruzi intracellular proliferation inhibitors, primary screen, cell-based, beta-gal Tulahuen parasites, NIH3T3 host, luminescence; T. cruzi beta-gal in NIH3T3, GalScreen luminescence, 90 h; inhibition, % at 8.34 µM; hit rate 5.9% among 77,000; AID 624255, 2012;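 active = mean inhibition above about 93%, with at least 55% of replicates each passing it, limit read from the data, passing the limit was not always enough; inconclusive = only one of those two conditions holds; inactive = neither condition holds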
Pf Dd2 growth – P. falciparum Dd2 growth inhibitors, primary screen, SYBR Green fluorescence, single dose replicates. activity change, % at 10 µM. 72 h; active compounds read low. AID 1159554, 2015. hit rate 2.3% among 94,000; in the data active = activity change below about -80%; inconclusive = no clear call, values can overlap the other calls
T cruzi growth-2 – T. cruzi intracellular proliferation inhibitors, confirmation, cell-based, NIH3T3 host, beta-gal parasite, luminescence, cherry-pick; shares compounds with T cruzi growth-1; T. cruzi beta-gal in NIH3T3, GalScreen luminescence, 90 h; inhibition, % at 8.35 µM; hit rate 72% among 5,600; AID 651739, 2012;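 active = mean replicate inhibition above about 95% and at least 55% of replicates individually reaching it, limit read from the data; inconclusive = only one of the two criteria is met; inactive = neither criterion is met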
T cruzi growth-3 – inhibitors of intracellular T. cruzi replication, confirmation, NIH3T3 host cells, beta-gal parasites, cherry-pick, set 2; AID 651740, 2012; hit rate 21% among 5,600; T. cruzi beta-gal in NIH3T3, GalScreen luminescence, 90 h; shares compounds with T cruzi growth-1; inhibition, % at 2.09 µM;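 active = mean inhibition above about 95%, with at least 55% of replicates also reaching it, limit read from the data; inconclusive = meets just one of the two conditions; inactive = meets neither condition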;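 also: plate controls were neutral control median for no effect and positive control median for full effect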
NIH3T3 tox – cytotoxicity in mouse NIH/3T3 fibroblasts, confirmation, cytotoxicity control for T. cruzi proliferation inhibitor project, cell-based, cherry-pick, single point | shares compounds with T cruzi growth-1 | NIH/3T3 viability, CellTiter-Glo ATP luminescence, 90 h | cytotoxicity (signal decrease), % at 8.35 µM | hit rate 14% among 5,600 | AID 651742, 2012;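 active = mean signal decrease across replicates above about 35% based on untreated-well scatter, with enough replicates individually passing, limit read from the data; inconclusive = no rule stated though some were filed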;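 also: 0% = median of neutral control wells and 100% = median of positive control wells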
3T3 cytotox 2 – NIH/3T3 fibroblast cytotoxicity, confirmation, cytotoxicity control, cell-based, cherry-pick, single point, set 2 | inhibition, % at 24.9 µM | shares compounds with T cruzi growth-1 | NIH/3T3 viability, CellTiter-Glo ATP luminescence, 90 h | AID 651744, 2012 | hit rate 56% among 5,600;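 active = mean loss of cell viability signal at or above a set limit, and enough replicates individually reaching it; inconclusive = meets only the mean limit or only the replicate share; inactive = meets neither condition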;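 also: 0% = median of neutral control wells and 100% = median of positive control wells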
The depositor's hits bear a star; ? = inconclusive; · = not tested or not shown. A selection: hits, their analogues and other compounds. The true share with any hit is near 5.8%.

SMILES | KDM4C inh | IDH1 R132H inh | T cruzi growth-1 | Pf Dd2 growth | T cruzi growth-2 | T cruzi growth-3 | NIH3T3 tox | 3T3 cytotox 2
CO[C@H](CN(C)C(=O)Nc1ccc(C(F)(F)F)cc1)[C@H](C)CN(Cc1ccccc1Cl)[C@@H](C)CO | 0 | 0 | 114* | -48 | 101* | 100* | 50* | 104*
COc1cccc(S(=O)(=O)N2CCCCN3[C@H](CO)[C@@H](c4ccc(-c5ccccc5)cc4)[C@@H]3C2)c1 | 0 | · | 65 | -45 | · | · | · | ·
CC(C)NC(=O)Nc1ccc2c(c1)C(=O)N([C@@H](C)CO)C[C@@H](C)[C@@H](CN(C)C(=O)Nc1ccc(C(F)(F)F)cc1)OCCCC[C@@H](C)O2 | -1 | 2 | 94 | -76 | · | · | · | ·
COCC(=O)N1CC[C@@H]2[C@H]1c1cc(-c3ccccc3)ccc1N(C)[C@H]2CO | 0 | · | 105* | -6 | 102* | 85 | -9 | 2
C[C@H]1CN([C@@H](C)CO)C(=O)c2cc(NC(=O)CCCN(C)C)ccc2O[C@@H]1CN(C)Cc1ccncc1 | 0 | 4 | 33 | 17 | · | · | · | ·
COc1ccc(NC(=O)N(C)C[C@@H]2OCCCC[C@@H](C)Oc3ccc(NC(=O)Nc4ccc(C(F)(F)F)cc4)cc3C(=O)N([C@H](C)CO)C[C@@H]2C)cc1 | 0 | 0 | 65 | 41 | · | · | · | ·
O=C(NC1CCCC1)[C@@H]1[C@@H](CO)[C@@H]2Cn3c(ccc(-c4ccccc4)c3=O)[C@H]1N2CCc1ccccc1 | -2 | · | 77 | · | · | · | · | ·
Cc1ccc(S(=O)(=O)N(C)C[C@@H]2OCCCC[C@@H](C)Oc3ccc(NS(=O)(=O)c4ccc(Cl)cc4)cc3C(=O)N([C@H](C)CO)C[C@@H]2C)cc1 | -2 | 3 | 74 | -14 | · | · | · | ·
O=C(C[C@H]1C[C@@H]2c3cc(NC(=O)c4ccc5c(c4)OCO5)ccc3O[C@@H]2[C@H](CO)O1)NCc1ccc(Oc2ccccc2)cc1 | -2 | -1 | 177* | -18 | 99* | 38 | -15 | 45*
c1cc(-c2ccc(C3[C@@H]4CN(Cc5nccs5)C[C@H]3N4)cc2)ccn1 (some centres not stated) | 0 | · | · | -74 | · | · | · | ·
COCCNC(=O)C[C@H]1CC[C@@H]2[C@H](COc3ccc(NC(C)=O)cc3C(=O)N2C)O1 | 0 | · | 101* | -73 | 13 | -38 | 5 | 7
CN(C)CC(=O)Nc1ccc2c(c1)[C@H]1C[C@@H](CC(=O)NCc3ccccc3)O[C@@H](CO)[C@H]1O2 | -3 | 1 | 25 | -5 | · | · | · | ·
C[C@H]1CCCCO[C@H](CN(C)S(=O)(=O)c2cccs2)[C@@H](C)CN([C@@H](C)CO)C(=O)c2cc(NC(=O)Nc3ccccc3)ccc2O1 | -1 | -6 | 107* | · | 106* | 36 | 3 | 27*
COc1ccccc1S(=O)(=O)N(C)C[C@H]1Oc2cc(C#CCC3CCCC3)ccc2S(=O)(=O)N([C@H](C)CO)C[C@H]1C | 26* | · | 127* | -67 | 87 | 110* | 10 | 20
C[C@H]1CN([C@@H](C)CO)C(=O)c2cc(C#Cc3ccccc3)cnc2O[C@@H]1CN(C)S(=O)(=O)c1ccccc1F | · | 0 | ? | -49 | 108* | 68 | 37* | 36*
CC(C)CC#Cc1ccc2c(c1)O[C@@H](CN(C)C(=O)c1cccc(F)c1)[C@@H](C)CN([C@H](C)CO)S2(=O)=O | -1 | 1 | 120* | -23 | 99* | 92 | 23 | 106*
C[C@@H]1CN([C@@H](C)CO)C(=O)c2cccc(NC(=O)c3ccc(-c4nccs4)cc3)c2O[C@H]1CN(C)C(=O)Nc1ccc(C(F)(F)F)cc1 | -2 | · | 120* | -44 | 87 | 82 | 24 | 70*
